According to ChEMBL document CHEMBL1148692, “Synthesis, antiviral and antitumor activity of 2-substituted-5-amidino-benzimidazoles” (Bioorg Med Chem, 2007):
pEC50, pIC50: −log10 of the molar value. Calls of active or inactive are those of the source. The rule behind the calls is not given here.

Key:
[1] = test system: HeLa; experiment: Growth inhibition of human HeLa cells by MTT assay; format: functional, cell-based
How it was run: (§1)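 Cells were kept as monolayers in DMEM with 10% FBS, 2 mM glutamine and antibiotics at 37 °C under 5% CO₂, and seeded at 1–3 × 10⁴ cells/mL. They were exposed for 72 h to five 10-fold dilutions (10⁻⁸–10⁻⁴ M), with DMSO solvent controls. Growth was read by MTT at 570 nm and expressed as percentage growth relative to time-zero and untreated controls. IC50 was obtained by linear regression from quadruplicates in three experiments.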

[2] = test system: NCI-H460; experiment: Growth inhibition of human H460 cells by MTT assay; format: functional, cell-based; how it was run: as §1
[3] = test system: Human adenovirus 5; experiment: Antiviral activity against Adenovirus 5 in HeLa cells by MTT assay; format: functional, organism-based; conditions: in the assay text read “by optical evaluation of CPE” for “by MTT assay”; for pEC50: Human mastadenovirus C
How it was run: (§2)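 HeLa monolayers were seeded at 10⁵ cells/mL and grown in DMEM with 10% FBS. Compounds were serially diluted from 10⁻⁴ to 10⁻¹⁰ M and added to one-day-old confluent monolayers, which were then immediately infected at 10 CCID50 in DMEM with 2% serum. Cytopathic effect was scored by optical microscopy at 48 h and compared with untreated infected wells. EC50 is the mean of at least three independent evaluations.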

[4] = test system: SW-620; experiment: Growth inhibition of human SW620 cells by MTT assay; format: functional, cell-based; how it was run: as §1
[5] = test system: Human alphaherpesvirus 1; experiment: Antiviral activity against Herpesvirus 1 in HeLa cells by MTT assay; format: functional, organism-based; conditions: in the assay text read “by optical evaluation of CPE” for “by MTT assay”; for pEC50: Human alphaherpesvirus 1, HeLa; how it was run: as §2
[6] = test system: MCF7; experiment: Growth inhibition of human MCF7 cells by MTT assay; format: functional, cell-based; how it was run: as §1
[7] = Growth inhibition of human WI38 cells by MTT assay; format: cell-based; conditions: WI-38; how it was run: as §1
[8] = test system: MIA PaCa-2; experiment: Growth inhibition of human MiaPaCa2 cells by MTT assay; format: functional, cell-based; how it was run: as §1
[9] = test system: Human echovirus 7; experiment: Antiviral activity against Echovirus 7 in GMK cells by MTT assay; format: functional, cell-based, Echovirus E7; conditions: Enterovirus B
How it was run: (§3)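 GMK monolayers were seeded at 10⁵ cells/mL and grown in DMEM with 10% FBS. Compound dilutions from 10⁻⁴ to 10⁻¹⁰ M were added to one-day-old confluent cells, immediately followed by virus at 10 CCID50 in DMEM with 2% serum. Cell lysis was followed microscopically at 24 h and quantified by MTT, as % CPE inhibition versus infected wells without compound. EC50 is the mean of at least two independent MTT experiments.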

[10] = test system: Coxsackievirus B5; experiment: Antiviral activity against Coxsackievirus B5 in GMK cells by MTT assay; format: functional, organism-based; conditions: Enterovirus B; how it was run: as §3

| Compound | pIC50 [1] | pIC50 [2] | pIC50 [4] | pIC50 [6] | pIC50 [8] | pEC50 [3] | pEC50 [5] | pIC50 [7] | pEC50 [9] | pEC50 [10] | Activity [3] | Activity [5] |
| --- | --- | --- | --- | --- | --- | --- | --- | --- | --- | --- | --- | --- |
| COc1cc([C@@H]2c3cc4c(cc3[C@@H](O[C@@H]3O[C@@H]5CO[C@@H](C)O[C@H]5[C@H](O)[C@H]3O)[C@H]3COC(=O)[C@H]23)OCO4)cc(OC)c1O [ETOPOSIDE] | 5.54 | 6.70 | – | – | – | – | – | – | – | – | – | – |
| N=C(N)c1ccc2[nH]c(-c3ccccn3)nc2c1 | 4.09 | < 4.00 | < 4.00 | ≤ 4.00 | < 4.00 | < 4.00 | < 4.00 | 4.23 | 5.49 | 5.77 | – | – |
| c1ncc(-c2nc3cc(C4=NCCN4)ccc3[nH]2)[nH]1 | < 4.00 | < 4.00 | < 4.00 | ≤ 4.00 | < 4.00 | – | < 4.00 | < 4.00 | < 4.00 | < 4.00 | inactive | – |
| c1ccc(-c2nc3cc(C4=NCCN4)ccc3[nH]2)nc1 | 4.80 | 4.65 | 4.72 | 4.92 | 4.80 | < 4.00 | 4.25 | 4.92 | 6.20 | 5.37 | – | – |
| CC(C)NC(=N)c1ccc2[nH]c(-c3cnc[nH]3)nc2c1 | < 4.00 | < 4.00 | < 4.00 | 4.59 | < 4.00 | – | < 4.00 | < 4.00 | < 4.00 | < 4.00 | inactive | – |
| N=C(N)c1ccc2[nH]c(-c3cnc[nH]3)nc2c1 | < 4.00 | < 4.00 | < 4.00 | 5.14 | 4.47 | – | – | < 4.00 | < 4.00 | < 4.00 | inactive | inactive |

Second part, led by results:

| pIC50 [1] | pIC50 [2] | pIC50 [4] | pIC50 [6] | pIC50 [8] | Compound | pEC50 [3] | pEC50 [5] | pIC50 [7] | pEC50 [9] | pEC50 [10] | Activity [3] | Activity [5] |
| --- | --- | --- | --- | --- | --- | --- | --- | --- | --- | --- | --- | --- |
| < 4.00 | < 4.00 | < 4.00 | 4.30 | 4.10 | CC(C)NC(=N)c1ccc2[nH]c(-c3ccccn3)nc2c1 | 4.82 | < 4.00 | 4.69 | 6.48 | 5.57 | – | – |
| 4.15 | < 4.00 | 4.08 | 4.92 | < 4.00 | Cn1cccc1-c1nc2cc(C(=N)N)ccc2[nH]1 | 5.23 | 4.52 | < 4.00 | 5.30 | 5.46 | – | – |
| < 4.00 | < 4.00 | < 4.00 | 4.70 | < 4.00 | CC(C)NC(=N)c1ccc2[nH]c(-c3cccn3C)nc2c1 | – | – | < 4.00 | 4.63 | < 4.00 | inactive | inactive |
| 4.70 | 4.42 | 4.82 | 5.30 | 4.94 | Cn1cccc1-c1nc2cc(C3=NCCN3)ccc2[nH]1 | < 4.00 | 4.55 | 4.81 | < 4.00 | < 4.00 | – | – |
